Measured values of several laboratories.
Compare with care: the assays were run in different laboratories.

SMILES | cell line | assay | conditions | quantity | result
COc1cc(O)c2c(=O)c(OC)c(-c3ccc(O)cc3)oc2c1 | RBL-2H3 | degranulation, inhibitor | – | IC50 | 80400 nM
CC(C)[C@@H]1NC(=O)[C@H](C)OC(=O)[C@@H](C(C)C)NC(=O)[C@@H](C(C)C)OC(=O)[C@H](C(C)C)NC(=O)[C@H](C)OC(=O)[C@@H](C(C)C)NC(=O)[C@@H](C(C)C)OC(=O)[C@H](C(C)C)NC(=O)[C@H](C)OC(=O)[C@@H](C(C)C)NC(=O)[C@@H](C(C)C)OC1=O | C6 | cell growth or viability, SRB | – | IC50 | 24 nM
O=C(NCCc1c[nH]c2ccccc12)C(=O)c1cn(Cc2ccc(Cl)cc2)c2ccc(F)cc12 | C4-2 | cell growth or viability, MTT | – | IC50 | > 100000 nM
c1ccc2c(NCCCCCCNc3c4ccccc4nc4ccccc34)c3ccccc3nc2c1 | MDA-MB-468 | cell growth or viability, MTT | – | IC50 | 96 nM
c1ccc([C@@H]2C[C@H]2NC2CCNCC2)cc1 | MV4-11 | cell growth or viability, resazurin | 96 h | EC50 | 0.48 nM
COc1cccc2c1C(=O)c1c(O)c3c(c(O)c1C2=O)C[C@@](O)(C(=O)CO)C[C@@H]3O[C@H]1C[C@H](N)[C@H](O)[C@H](C)O1 | C6 | cell growth or viability, SRB | 72 h | IC50 | 500 nM
CCn1cc(C(=O)C(=O)NCCc2c[nH]c3ccccc23)c2ccccc21 | C4-2 | cell growth or viability, MTT | – | IC50 | > 100000 nM
Cn1cncc1[C@@](N)(c1ccc(Cl)cc1)c1ccc2c(c1)c(-c1cccc(Cl)c1)cc(=O)n2C | HN-6 | cell growth or viability | 72 h | IC50 | 2270 nM
Cc1c2cnccc2c(C)c2c1c1ccccc1n2CCCCCCNCc1ccccc1 | MDA-MB-468 | cell growth or viability, MTT | – | IC50 | 720 nM
COc1ccc2c(c1)c(C(=O)C(=O)NCCc1c[nH]c3ccccc13)cn2Cc1ccc(Cl)cc1 | C4-2 | cell growth or viability, MTT | – | IC50 | > 100000 nM
O=C(O)C(Cl)Cl | BCPAP | cell growth or viability, MTT | 72 h | IC50 | > 50000 nM
